Test results taken from ChEMBL document CHEMBL1126796, “2-(Alkylamino)nicotinic acid and analogs. Potent angiotensin II antagonists” (J Med Chem, 1993).
pKi: −log10 of the molar value. Each block holds one molecule with its values, some of them ahead of it. Calls of active or inactive are those of the source. The calls are words filed in the database; no cut-off is given here.

Assays:
[1] = tested on: Rattus norvegicus; assay: % decrease in blood pressure after 4 hours at a dose of 30 mg/kg in male rats by using Renal artery hypertensive model; assay type: functional
Outline: (§1)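 Male Sprague-Dawley rats (300-350 g) were made hypertensive by renal artery ligation and used on day 6 or 7 after ligation. Arterial pressure was measured from an indwelling femoral artery catheter, with blood pressure and heart rate recorded on line. Read-out is % decrease in blood pressure at 4 h, ±SEM, with number of rats.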

[2] = molecular target: T1, Type-1 angiotensin II receptor A (Rattus norvegicus, UniProt P25095); assay: Binding affinity against angiotensin II receptor from rat liver
T1 sequence (P25095 whole entry): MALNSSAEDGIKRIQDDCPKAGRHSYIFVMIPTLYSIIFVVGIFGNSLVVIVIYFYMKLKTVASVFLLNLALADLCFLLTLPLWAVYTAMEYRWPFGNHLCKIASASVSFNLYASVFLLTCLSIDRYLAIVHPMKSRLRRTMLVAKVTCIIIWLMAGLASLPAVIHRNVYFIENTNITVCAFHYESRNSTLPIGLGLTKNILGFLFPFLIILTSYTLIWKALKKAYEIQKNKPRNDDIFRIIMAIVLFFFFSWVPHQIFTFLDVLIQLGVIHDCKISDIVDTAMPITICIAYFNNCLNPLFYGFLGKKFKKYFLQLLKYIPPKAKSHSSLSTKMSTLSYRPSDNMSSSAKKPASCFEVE
Outline: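 Rat liver membranes were incubated with [125I]-saralasin to measure angiotensin II type 1 receptor binding. Nonspecific binding was defined with 1 µM angiotensin.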

[3] = tested on: Rattus norvegicus; assay: % decrease in blood pressure after 4 hours in male rats at a dose of 10 mg/kg by using Renal artery hypertensive model; assay type: functional; outline: as §1
[4] = tested on: Rattus norvegicus; assay: % decrease in blood pressure after 24 hours at a dose of 10 mg/kg in male rats by using Furosemide-treated spontaneous hypertensive model; assay type: functional
Outline: (§2)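 Male SHR, 20-24 weeks old, pretreated with furosemide 10 mg/kg sc at 22 and 4 h before the experiment; compound dosed orally. Arterial pressure was recorded from an indwelling femoral artery catheter with on-line blood pressure and heart rate analysis. Read-out is % fall in blood pressure at 4 h and at 24 h, ±SEM, with number of rats.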

[5] = tested on: Rattus norvegicus; assay: % decrease in blood pressure after 4 hours at a dose of 10 mg/kg in male rats by using Renal artery hypertensive model; assay type: functional; outline: as §1
[6] = tested on: Rattus norvegicus; assay: % decrease in blood pressure after 4 hours at a dose of 10 mg/kg in male rats by using Furosemide-treated spontaneous hypertensive model; assay type: functional; outline: as §2
[7] = tested on: Rattus norvegicus; assay: % decrease in blood pressure after 4 hours in male rats at a dose of 3 mg/kg by using Renal artery hypertensive model; IA means inactive; assay type: functional, organism-based; design: dose 3 mg/kg; outline: as §1
[8] = tested on: Rattus norvegicus; assay: % decrease in blood pressure after 4 hours at a dose of 1 mg/kg in male rats by using Furosemide-treated spontaneous hypertensive model; assay type: functional; outline: as §2
[9] = tested on: Rattus norvegicus; assay: % decrease in blood pressure after 24 hours at a dose of 1 mg/kg in male rats by using Furosemide-treated spontaneous hypertensive model; assay type: functional; outline: as §2
[10] = Half-life period after oral dose of 3.87 mg/kg; assay type: ADME, organism-based; design: dose 3.87 mg/kg, route oral; conditions: in vivo
Outline: (§3)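 Male Sprague-Dawley-derived rats. Compound was given in normal saline at 1 mL/kg, either as a slow iv bolus into the jugular vein or orally by gavage. Plasma underwent liquid-liquid extraction and reverse-phase HPLC. Terminal elimination half-life and time of observed peak concentration were taken from the profiles.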

[11] = Plasma clearance after intravenous dose of 3.87 mg/kg; assay type: ADME, organism-based; design: dose 3.87 mg/kg, route intravenous; conditions: read-out: Clp
Outline: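 Male Sprague-Dawley-derived rats received a slow iv bolus into the jugular vein of the compound in normal saline (1 mL/kg). Tail-vein heparinized blood was drawn from 0.1 to 24 h and assayed by reverse-phase HPLC after liquid-liquid extraction. Total plasma clearance was calculated as dose divided by AUC and reported as mean (SEM).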

[12] = tested on: Rattus norvegicus; assay: % decrease in blood pressure after 4 hours in male rats at a dose of 0.1 mg/kg by using Renal artery hypertensive model; assay type: functional; outline: as §1
[13] = tested on: Rattus norvegicus; assay: % decrease in blood pressure after 4 hours in male rats at a dose of 0.03 mg/kg by using Renal artery hypertensive model; assay type: functional; outline: as §1
[14] = Half-life period of compound after intravenous dose of 3.87 mg/kg; assay type: ADME, organism-based; design: dose 3.87 mg/kg, route intravenous; conditions: in vivo; outline: as §3
[15] = Volume of distribution of central compartment (= dose+ plasma concentration at time zero) after intravenous dose of 3.87 mg/kg; assay type: ADME, organism-based; design: dose 3.87 mg/kg, route intravenous; conditions: read-out: VI
Outline: (§4)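 Jugular-vein slow iv bolus (normal saline, 1 mL/kg) in male Sprague-Dawley-derived rats. Plasma was sampled via the tail vein at 0.1–24 h and measured by reverse-phase HPLC after liquid-liquid extraction. Central volume was taken as dose divided by plasma concentration at time zero. Terminal-phase volume was derived from clearance and the plasma elimination rate constant.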

[16] = Apparent bioavailability after oral dose of 3.87 mg/kg; assay type: ADME, organism-based; conditions: eutheria, in vivo
Outline: (§5)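 Male Sprague-Dawley-derived rats were dosed with compound in normal saline (1 mL/kg), by gavage or as a slow IV bolus into the jugular vein. Heparinized tail-vein blood was taken at 0.25-24 h, extracted liquid-liquid and assayed by reverse-phase HPLC. Cmax is the observed peak concentration and AUC is mean (SEM). F compares oral with IV AUC, corrected for dose and assuming dose proportionality.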

[17] = Tmax value after oral dose of 3.87 mg/kg; assay type: ADME, organism-based; design: dose 3.87 mg/kg, route oral; conditions: in vivo; outline: as §3
[18] = tested on: Rattus norvegicus; assay: % decrease in blood pressure after 4 hours at a dose of 3 mg/kg in male rats by using Renal artery hypertensive model; assay type: functional; outline: as §1
[19] = tested on: Rattus norvegicus; assay: % decrease in blood pressure after 4 hours in male rats at a dose of 0.3 mg/kg by using Renal artery hypertensive model; assay type: functional; outline: as §1
[20] = Volume of distribution of the terminal phase (= CLp+ plasma elimination rate constant) after intravenous dose of 3.87 mg/kg; assay type: ADME, organism-based; design: dose 3.87 mg/kg, route intravenous; conditions: read-out: Vbeta; outline: as §4
[21] = Area under curve after oral dose of 3.87 mg/kg; assay type: ADME, organism-based; design: dose 3.87 mg/kg, route oral; conditions: in vivo; outline: as §5
[22] = Cmax value after oral dose of 3.87 mg/kg; assay type: ADME, organism-based; design: dose 3.87 mg/kg, route oral; conditions: in vivo; outline: as §5
[23] = tested on: Rattus norvegicus; assay: % decrease in blood pressure after 4 hours at a dose of 0.3 mg/kg in male rats by using Renal artery hypertensive model; assay type: functional; outline: as §1

- pKi [2]: 7.69
Compound: CCOC(=O)c1cnc(CC)nc1NCc1ccc(-c2ccccc2-c2nn[nH]n2)cc1
- Decrease in blood pressure [1]: 32%
- Decrease in blood pressure [3]: 14%

Compound: CCCCc1nc(Cl)c(CO)n1Cc1ccc(-c2ccccc2-c2nnn[nH]2)cc1 [LOSARTAN]
- Decrease in blood pressure [4]: 34%
- Decrease in blood pressure [5]: 27%
- Decrease in blood pressure [6]: 21%
- Decrease in blood pressure [7]: inactive

Compound: CCCN(Cc1ccc(-c2ccccc2-c2nn[nH]n2)cc1)c1nc(C)cnc1C(=O)O
- Decrease in blood pressure [8]: 2%
- Decrease in blood pressure [9]: 18%

Compound: C=CCN(Cc1ccc(-c2ccccc2-c2nn[nH]n2)cc1)c1ncccc1C(=O)O
- Decrease in blood pressure [8]: 13%
- Decrease in blood pressure [9]: 31%

Compound: CCCN(Cc1ccc(-c2ccccc2-c2nn[nH]n2)cc1)c1ncc(F)cc1C(=O)O
- Decrease in blood pressure [8]: 6%
- Decrease in blood pressure [9]: 22%

- half-life [10]: 3.9 h
- clearance [11]: 1.47 mL/min
- pKi [2]: 9.35
- half-life [14]: 4.5 h
- Vd [15]: 0.41 L/kg
- bioavailability [16]: 66.7%
- Tmax [17]: 2 h
- Vd [20]: 1.78 L/kg
- AUC [21]: 11.14 µg/h/mL
- Cmax [22]: 1590 ng/mL
Compound: CCc1nc2c(C)cc(C)nc2n1Cc1ccc(-c2ccccc2-c2nnn[nH]2)cc1 [L-158809]
- Decrease in blood pressure [12]: 15%
- Decrease in blood pressure [8]: 32%
- Decrease in blood pressure [13]: 8%
- Decrease in blood pressure [9]: 30%
- Decrease in blood pressure [18]: 32%
- Decrease in blood pressure [19]: 25%

Compound: CCCN(Cc1ccc(-c2ccccc2-c2nn[nH]n2)cc1)c1ncccc1NS(=O)(=O)C(F)(F)F
- Decrease in blood pressure [23]: 6%

- pKi [2]: 8.56
Compound: CCCN(Cc1ccc(-c2ccccc2-c2nn[nH]n2)cc1)c1nc(C)ncc1C(=O)O
- Decrease in blood pressure [1]: 18%
- Decrease in blood pressure [3]: 15%

Compound: CCCCN(Cc1ccc(-c2ccccc2-c2nn[nH]n2)cc1)c1nccnc1C(=O)O
- Decrease in blood pressure [8]: 7%
- Decrease in blood pressure [9]: 21%

Compound: CCCN(Cc1ccc(-c2ccccc2-c2nn[nH]n2)cc1)c1nnccc1C(=O)O
- Decrease in blood pressure [8]: 3%
- Decrease in blood pressure [9]: 18%
